# Measurements from ChEMBL document CHEMBL4145686, “Discovery of a Potent and Selective Steroidal Glucocorticoid Receptor Antagonist (ORIC-101)” (J Med Chem, 2018).
# Active and inactive are the calls of the source. No cut-off for these calls is given here.
# Experiments:
# [1] = test system: OVCAR-5; assay: Potentiation of gemcitabine-induced antitumor activity against human OVCAR5 cells xenografted in chronic cortisol treated nude mouse assessed as reduction in tumor volume at 75 mg/kg, po BID dosed via gavage co-treated with gencitabine at 100 mg/kg dosed every 3 days for 4 doses; format: functional, organism-based
# Outline: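 Cortisol given in drinking water at 100 mg/L before tumor implantation and throughout the study. Mice bearing established OVCAR5 xenografts, n = 10 per group. Gemcitabine 100 mg/kg and carboplatin 60 mg/kg given every 3 days for 4 doses. Antagonist given at 75 mg/kg twice daily by oral gavage for the whole study. Tumor volume tracked, mean ± SEM, with significance assessed on day 21.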
# [2] = Unbound plasma concentration in nude mouse xenografted with human OVCAR5 cells at 25 to 75 mg/kg, po dosed as gavage and measured after 6 hrs; format: ADME, organism-based; details: in vivo
# Outline: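 OVCAR5 xenograft mice received dexamethasone 0.5 mg/kg by intraperitoneal injection with or without a single oral gavage dose of the antagonist at 25, 50 or 75 mg/kg. Tumors and plasma collected 6 h later. Tumor FKBP5 mRNA measured by RT-qPCR. Unbound plasma concentration of the antagonist determined, n = 4 mice per group. FKBP5 effects tested by one-way ANOVA with Dunnett's test versus the vehicle group.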
# [3] = target: T1, Glucocorticoid receptor (Rattus norvegicus, UniProt P06536); assay: Antagonist activity at GR in rat PBMC assessed as reduction in dexamethasone-induced GILZ gene expression incubated for 24 hrs by RT-qPCR method; format: cell-based
# T1 sequence (P06536 whole entry): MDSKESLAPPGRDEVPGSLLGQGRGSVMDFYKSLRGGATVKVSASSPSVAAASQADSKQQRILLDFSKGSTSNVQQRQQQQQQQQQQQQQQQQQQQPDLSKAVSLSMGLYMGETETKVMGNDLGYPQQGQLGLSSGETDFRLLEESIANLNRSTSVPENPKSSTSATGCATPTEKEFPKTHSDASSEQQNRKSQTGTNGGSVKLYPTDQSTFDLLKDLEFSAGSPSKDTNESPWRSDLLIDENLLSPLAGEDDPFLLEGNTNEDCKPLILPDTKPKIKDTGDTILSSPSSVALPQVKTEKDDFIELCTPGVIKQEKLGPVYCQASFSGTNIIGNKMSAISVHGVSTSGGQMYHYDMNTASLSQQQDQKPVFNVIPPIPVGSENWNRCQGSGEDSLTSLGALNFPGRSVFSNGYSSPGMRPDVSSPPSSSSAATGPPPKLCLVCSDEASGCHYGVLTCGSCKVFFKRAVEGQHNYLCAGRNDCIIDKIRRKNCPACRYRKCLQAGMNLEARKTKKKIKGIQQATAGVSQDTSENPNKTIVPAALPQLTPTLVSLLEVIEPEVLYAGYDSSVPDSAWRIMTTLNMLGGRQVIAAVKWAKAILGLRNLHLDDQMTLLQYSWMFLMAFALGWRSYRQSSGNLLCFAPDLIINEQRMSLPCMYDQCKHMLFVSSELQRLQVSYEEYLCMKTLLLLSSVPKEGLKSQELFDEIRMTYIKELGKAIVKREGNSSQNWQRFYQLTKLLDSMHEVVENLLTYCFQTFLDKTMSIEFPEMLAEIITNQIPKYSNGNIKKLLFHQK
# [4] = target: Cytochrome P450 2C9 (Homo sapiens, UniProt P11712); assay: Inhibition of CYP2C9 (unknown origin) using […] as substrate; format: ADME
# [5] = target: T2, Glucocorticoid receptor (Sus scrofa) (UniProt Q9N1U3); assay: (§1) Antagonist activity at GR in mini pig PBMC assessed as reduction in dexamethasone-induced GILZ gene expression incubated for 24 hrs by RT-qPCR method; format: cell-based
# T2 sequence (whole entry): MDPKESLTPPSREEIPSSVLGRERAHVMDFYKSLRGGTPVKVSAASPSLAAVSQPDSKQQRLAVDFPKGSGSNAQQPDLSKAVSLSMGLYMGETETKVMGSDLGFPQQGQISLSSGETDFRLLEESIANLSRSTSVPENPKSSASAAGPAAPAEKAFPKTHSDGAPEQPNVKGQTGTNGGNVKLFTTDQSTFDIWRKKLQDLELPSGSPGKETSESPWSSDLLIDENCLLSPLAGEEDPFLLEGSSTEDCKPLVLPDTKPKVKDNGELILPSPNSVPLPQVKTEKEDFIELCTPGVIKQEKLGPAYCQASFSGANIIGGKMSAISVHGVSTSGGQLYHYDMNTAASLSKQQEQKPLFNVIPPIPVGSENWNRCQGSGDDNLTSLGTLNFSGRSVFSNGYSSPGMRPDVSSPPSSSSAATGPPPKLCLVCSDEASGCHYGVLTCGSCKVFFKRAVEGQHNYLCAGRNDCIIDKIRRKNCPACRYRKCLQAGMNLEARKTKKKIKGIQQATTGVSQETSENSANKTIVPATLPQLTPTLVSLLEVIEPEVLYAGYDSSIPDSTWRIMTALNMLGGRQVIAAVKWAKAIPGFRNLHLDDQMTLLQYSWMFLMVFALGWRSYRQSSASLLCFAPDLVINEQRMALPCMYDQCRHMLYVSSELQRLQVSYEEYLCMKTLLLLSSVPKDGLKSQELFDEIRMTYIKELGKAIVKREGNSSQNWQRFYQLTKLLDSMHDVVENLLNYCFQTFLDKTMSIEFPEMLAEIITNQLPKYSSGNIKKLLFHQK
# [6] = target: T3, Glucocorticoid receptor (Sus scrofa, UniProt Q9N1U3); assay: as §1; format: cell-based
# T3 sequence (Q9N1U3 whole entry): T2 sequence (whole entry)
# [7] = Half life in mouse at 0.5 mg/kg, iv; format: ADME, organism-based; details: in vivo
# Cytochrome P450 2C9, sequence (P11712 whole entry): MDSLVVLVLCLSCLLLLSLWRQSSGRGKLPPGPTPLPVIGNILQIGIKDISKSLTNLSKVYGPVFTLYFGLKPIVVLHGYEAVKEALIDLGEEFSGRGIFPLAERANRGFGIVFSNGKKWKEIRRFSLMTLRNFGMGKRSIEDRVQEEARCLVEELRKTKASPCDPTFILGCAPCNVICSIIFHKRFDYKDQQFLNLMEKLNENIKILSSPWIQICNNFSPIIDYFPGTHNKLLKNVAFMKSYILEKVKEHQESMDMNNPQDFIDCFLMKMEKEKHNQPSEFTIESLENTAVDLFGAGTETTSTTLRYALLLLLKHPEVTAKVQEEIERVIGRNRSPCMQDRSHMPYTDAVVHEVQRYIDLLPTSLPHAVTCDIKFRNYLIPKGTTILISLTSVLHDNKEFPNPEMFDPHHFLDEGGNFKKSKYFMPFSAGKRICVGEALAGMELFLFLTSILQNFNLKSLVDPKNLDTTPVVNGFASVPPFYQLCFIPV
smiles,measurement,setting,value
CC(C)N(C)c1ccc([C@H]2C[C@@]3(C)[C@@H](CC[C@@]3(O)C#CC(C)(C)C)[C@@H]3CCC4=CC(=O)CC[C@@H]4[C@H]32)cc1,Activity,[1],Active
same,Cp(f),[2],0.02 to 0.12 µM
same,IC50,[3],59.4 nM
same,IC50,[4],> 10 µM
same,inhibition,[5],Dose-dependent effect
same,IC50,[6],181 nM
same,half-life,[7],290 min
